# Screens (PubChem)
# In the library only some 0.97% were active in any assay of this set; here they are far more common.
# L929 necroptosis: L929 zVAD cell death inhibition; viability rescue, % at 10 µM; L929 zVAD necroptosis rescue, ATP luminescence, 24 h; with zVAD 60 µM; actives 0.38% (n = 220,000); AID 1377;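 active = activation, scaled between plate controls, above about 75%, limit read from the data; inactive = activation under that limit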;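 note: 0% = zVAD with DMSO and 100% = DMSO alone without zVAD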
# B2AR ag: human beta-2 adrenergic receptor agonism by FAP | P07550 | Am2.2-beta2AR cells, FAP receptor internalization, flow cytometry | response, % (concentration not given with the values) | actives 0.43% (n = 340,000);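 active = response above a set limit, near 3 SD of response in nonfluorescent compounds, cut at about 42% in these data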
# Dynein cargo inh: dynein cargo transport inhibition; actives 0.47% (n = 220,000); z-score, hits read low; 3617.4 mouse cells, GR-EGFP nuclear translocation imaging; test concentration mostly 20 µM; stimulated with dexamethasone, 1 µM; hits give low values;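 active = plate z-score of nuclear minus cytoplasmic receptor signal below a set negative limit, without overly bright fluorescence or cell loss, cut at about -3.5 in these data, passing the limit was not always enough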;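 note: z-score of nuclear minus cytoplasmic ring GR-EGFP intensity difference per well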
#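 Schedule: 48 h induction, then 1 h compound, then 30 min agonist, 37 °C. Buffer or medium: tetracycline-free induction medium containing charcoal-stripped FBS. Reagent: 1.0 µM final dexamethasone stimulus. Evaluation: nuclear versus cytoplasmic GR-EGFP signal, averaged per well. Signal: high-content fluorescence imaging after fixation.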
# Mdm2 ligase inh: Mdm2 E3 ligase (human) inhibition | cell-based MDM2 ubiquitination luciferase reporter, 2 h; 0 = plate control, 100 = twice control, blank-subtracted | signal enhancement, % at 5 µM | actives 0.11% (n = 210,000);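 active = signal enhancement of 30% or more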;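 note: luminescence tracks abundance of the self-degrading MDM2-luciferase fusion protein; higher signal means inhibition of MDM2 E3 ligase activity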
# Target sequence (Q00987 whole entry, looked up, the tested form may be a part): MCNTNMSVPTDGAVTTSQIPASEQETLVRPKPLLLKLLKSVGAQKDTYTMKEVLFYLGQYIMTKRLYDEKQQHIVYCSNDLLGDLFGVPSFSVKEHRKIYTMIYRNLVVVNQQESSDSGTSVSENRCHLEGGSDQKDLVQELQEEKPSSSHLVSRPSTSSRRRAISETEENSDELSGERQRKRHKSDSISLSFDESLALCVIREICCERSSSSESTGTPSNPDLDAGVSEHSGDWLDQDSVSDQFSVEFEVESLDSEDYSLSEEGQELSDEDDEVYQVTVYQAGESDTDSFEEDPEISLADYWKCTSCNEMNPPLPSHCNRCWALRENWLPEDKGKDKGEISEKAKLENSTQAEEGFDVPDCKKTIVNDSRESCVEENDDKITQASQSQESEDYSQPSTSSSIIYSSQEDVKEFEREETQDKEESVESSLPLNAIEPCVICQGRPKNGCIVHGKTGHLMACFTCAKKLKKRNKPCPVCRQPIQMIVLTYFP
#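 Buffer or medium: Cells held in DMEM | Assay system: Stable mammalian line carrying autodegrading MDM2–luciferase fusion reporter | Quantity: 2000 cells/well | Times: 4 h settle plus 2 h compound, 37 °C | Doses: One concentration, 5 µM, with 0.2% DMSO | Technique: Luminescence with SteadyLite reagent, 15 min at room temperature | Benchmarks: Plate controls and plate blanks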
# TNF death inh: blocks TNF-alpha induced death of Jurkat FADD-/- cells | Jurkat FADD-/- TNF necroptosis rescue, ATP luminescence, 24 h; 0 = TNF only, 100 = no-TNF cells | activation (protection from cell death), % at 10 µM | actives 0.068% (n = 220,000);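 active = activation, meaning protection from cell death, of at least 50% relative to plate controls; inactive = activation below 50%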;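 note: necroptosis triggered by 40 ng/mL TNF-alpha added together with compound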
# zVAD death conf: confirmed blocker of zVAD induced death in L929 cells. shares compounds with L929 necroptosis. L929 zVAD-induced necroptosis rescue, ATP luminescence, 24 h. activation (protection from necroptosis), % at 10 µM. actives 16% (n = 760). AID 463117;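 active = mean protection from necroptosis of at least 50% over duplicate tests; inactive = mean protection below 50%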;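 note: 0% = cells with zVAD alone and 100% = vehicle cells without zVAD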
# Numbers without * were called inactive; . = not tested or not shown.
SMILES,L929 necroptosis,B2AR ag,Dynein cargo inh,Mdm2 ligase inh,TNF death inh,zVAD death conf
COCC(C)n1c(C)cc(C(=O)CSc2nnnn2-c2ccc(O)cc2)c1C (stereo unspecified),76*,2,1.1,-5,0,47
COc1cc(/C=N/NC(=O)c2sc(N)c(C#N)c2C)cc(Br)c1O,99*,6,-0.093,-12,5,39
Nc1c(C(=O)NC2CC2)sc2nc3c(c(-c4ccco4)c12)CC/C3=C/c1ccco1,0,-64,-2.7,-13,2,.
Cc1ccc(/C=N/NC(=O)c2nnn(-c3nonc3N)c2CSc2ccccc2)s1,.,-3,.,.,.,.
COc1ccc(C(=O)NCCc2ccc(F)cc2)cc1OC,4,4,-0.74,5,0,.
Cc1cnc(NC(=O)c2cc3c(s2)CCCC3)s1,79*,0,-1.1,-8,48,79*
Cn1cc(C(=O)N/N=C/c2cccs2)c2ccccc21,81*,-12,-0.076,-8,-3,5
CN(C)CCN(C(=O)c1ccc2c(c1)OCCO2)c1nc2c(Cl)cccc2s1,.,2,.,.,.,.
CC(=O)/C=C(\C)Nc1ccccc1O,81*,12,-0.62,-2,12,9
O=c1cc(-c2ccc(O)c(O)c2)oc2cc(O)cc(O)c12,85*,2,1.1,5,0,46
Cc1cc(-c2ccc(N3CCOCC3)cc2)nc2ccccc12,1,-62,-0.37,-17,0,.
COc1ccc(NC(=O)c2cc3cccc(OC)c3oc2=Nc2ccc(C(=O)O)cc2)cc1OC,82*,11,1.6,-8,-6,11
O=C(/C=C/c1ccco1)NC(=S)Nc1ccccc1N1CCCC1,0,0,0.45,-11,0,.
O=C(Oc1ccc(-c2cnc3ccccc3n2)cc1)c1ccc(Cl)c([N+](=O)[O-])c1,87*,-4,-0.69,-16,0,2
O=C(Nc1ccccc1)n1ccc(-c2ccc(-n3ccnc3)cc2)n1,76*,.,0.56,6,15,47
O=C(Nc1ccc(-c2csc(Nc3cccc(C(F)(F)F)c3)n2)cc1)c1ccccc1,83*,4,0.65,15,8,38
CCN1CCN(Cc2ccc(NC(=O)c3cc(NC(=O)N4CCNC4=O)cc(OC)c3)cc2C(F)(F)F)CC1,78*,9,0.29,13,-8,64*
O=C(Nc1cccc(Oc2ccc3c(c2)C(=O)NC3=O)c1)c1cccs1,87*,-12,0.056,-5,0,43
C=CCn1c(P(=O)(O)c2ccccc2)nc2ccccc21,0,1,0.36,2,-1,.
COc1ccc(OCCC(=O)NCC23CC4CC(CC(C4)C2)C3)cc1,94*,-6,1.3,-11,1,4
Nc1c(N(Cc2ccco2)C(=O)COc2ccccc2F)c(=O)[nH]c(=O)n1Cc1ccccc1,.,-5,.,.,.,.
O=C(CCNS(=O)(=O)c1ccc(Br)s1)N1CCCCC1,1,2,0.9,-8,0,.
COc1cc(-c2nc3ccccn3c2NCC2CCCO2)ccc1O (stereo unspecified),1,-16,-0.61,-25,-8,.
COc1cc(/C=N/Nc2ccc(C(F)(F)F)cn2)cc(OC)c1O,81*,2,-0.71,-20,36,75*
CN(C)S(=O)(=O)c1cccc(NC(=O)CCSc2ccc(Cl)cc2)c1,77*,1,-0.11,2,-3,42
SMILES,L929 necroptosis,B2AR ag,Dynein cargo inh,Mdm2 ligase inh,TNF death inh,zVAD death conf
O=C(Cn1nnc(-c2ccc(Cl)cc2)n1)NC1CC2CCC1C2 (stereo unspecified),83*,-6,-0.63,-10,1,10
Clc1ccc2[nH]c3c(c2c1)CCc1cn[nH]c1-3,101*,22,-1.7,-11,90*,83*
O=C(N/N=C\c1cccc(Cl)c1)c1n[nH]c2c1CCCC2,83*,3,-0.73,-20,6,28
O=C(/C=C/c1ccccc1Cl)c1ccc(O)cc1,2,8,-1.1,-13,0,.
COC(=O)C(C)Sc1nc2c(c(=O)n(C)c(=O)n2C)n1CCC(C)C (stereo unspecified),.,-130,-0.57,-10,1,.
CCN(CC)c1ccc(/C=C/C(=O)c2cccnc2)cc1,-1,14,0.48,-8,-3,.
O=C(c1ccc([N+](=O)[O-])cc1)n1nc(-c2ccccc2)nc1NCc1ccccc1,48,2,-0.59,-9,-1,.
CCN1CCN(Cc2ccc(NC(=O)c3ccc(C)c(NC(=O)c4csc(-c5ccncc5)n4)c3)cc2C(F)(F)F)CC1,84*,6,0.79,17,-4,81*
COc1coc(C(O)CN)cc1=O (stereo unspecified),.,0,-0.35,0,1,.
CCN(CCCNC(=O)CCn1c(=S)[nH]c2cc3c(cc2c1=O)OCO3)c1cccc(C)c1,.,-4,.,.,.,.
COc1ccc(/C=C(/NC(=O)c2cccs2)C(=O)Nc2ccc(C)cc2)cc1OC,0,3,0.87,11,1,.
CCCCNC(=O)Nc1nc2ccc(CC)cc2s1,78*,1,-0.41,-16,8,2
CC(C)(C)c1ccc(/C=N/N2CCN(c3ccccn3)CC2)cc1,82*,4,0.0022,-3,10,31
CSc1ccccc1C(=O)N1CCN(c2ncccn2)CC1,-1,-4,2.1,-3,-1,.
O=C(NCCc1ccccc1)c1nnc(CS(=O)(=O)c2ccccc2)o1,.,-8,.,.,.,.
O=C(NCCc1ccccc1)c1ccccc1NC(=O)C1CCCO1 (stereo unspecified),0,-5,0.26,-35,1,.
COc1ccc(Cl)cc1NC(=O)COc1cccc(-n2cnnn2)c1,81*,-10,0.75,-17,0,33
COc1ccc(/C=N/Nc2ccccn2)c(OC)c1OC,83*,-2,2.1,-3,27,12
COCCn1c(N)c(N(Cc2ccccc2)C(=O)Cc2ccccc2F)c(=O)[nH]c1=O,2,12,0.46,-5,1,.
O=C(CC(c1ccccc1)C1CCCCC1=O)c1ccco1 (stereo unspecified),0,2,0.11,-1,-1,.
NC1=CC(=O)c2cccc3cccc1c23,1,.,1.1,.,-3,.
CCN1CCN(CC(=O)Nc2nc3ccc(OC)cc3s2)CC1,84*,4,-0.056,1,2,22
